Source: PubChem
TCR CD3 inh = inhibitors of human TCR-CD3 interaction; TAMRA-labeled TCR probe fluorescence, biochemical; inhibition, % at 9.4 µM; 0.37% of 360,000 active; in the data active = inhibition above about 19%;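 also: recombinant mutant TCR 2C K166C tagged with TAMRA read by polarization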
rCAG binder-1 = r(CAG) repeat RNA binding. TO-PRO-1 dye displacement fluorescence. inhibition, % at 3 µM. 1.3% of 370,000 active. AID 651821;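 active = inhibition above the plate cutoff, the mean of all test compounds on that plate plus 3 SD, cut at about 35% in these data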;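 also: higher means more dye released from RNA so lower well fluorescence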
ABHD4 inh = inhibits mouse alpha/beta hydrolase domain 4; purified mABHD4, FP-Rh probe fluorescence polarization; inhibition, % at 8.92 µM; 0.54% of 370,000 active;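 active = inhibition exceeding the mean over every tested compound plus 3 SD, cut at about 30% in these data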
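system = mouse ABHD4 enzyme, wild type | medium = HEPES pH 7.0, NaCl, Pluronic buffer | also added = FP-Rh probe | incubation = Enzyme–compound pre-incubation 45 min, then probe 60 min, both 25 °C | technique = fluorescence polarization, excitation 525 nm, emission 598 nm, BODIPY TMR filters | controls = S159A mutant high control, sample median low control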
SIAE inh = inhibitors of human sialic acid acetylesterase SIAE. Q9HAT2. SIAE FP-Rh probe binding, fluorescence polarization. inhibition, % at 9.66 µM. 0.69% of 370,000 active. AID 1053197;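 active = inhibition above a cutoff: mean of compounds within the control limits plus 3 SD of those, cut at about 17% in these data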
HTRA1 inhibitor = blocks human HTRA1 serine peptidase | Q92743 | recombinant HTRA1, FP-rhodamine activity-based probe, fluorescence polarization | inhibition, % at 5.96 µM | 0.5% of 340,000 active; in the data active = inhibition above about 36%
Target sequence (Q92743 whole entry, looked up): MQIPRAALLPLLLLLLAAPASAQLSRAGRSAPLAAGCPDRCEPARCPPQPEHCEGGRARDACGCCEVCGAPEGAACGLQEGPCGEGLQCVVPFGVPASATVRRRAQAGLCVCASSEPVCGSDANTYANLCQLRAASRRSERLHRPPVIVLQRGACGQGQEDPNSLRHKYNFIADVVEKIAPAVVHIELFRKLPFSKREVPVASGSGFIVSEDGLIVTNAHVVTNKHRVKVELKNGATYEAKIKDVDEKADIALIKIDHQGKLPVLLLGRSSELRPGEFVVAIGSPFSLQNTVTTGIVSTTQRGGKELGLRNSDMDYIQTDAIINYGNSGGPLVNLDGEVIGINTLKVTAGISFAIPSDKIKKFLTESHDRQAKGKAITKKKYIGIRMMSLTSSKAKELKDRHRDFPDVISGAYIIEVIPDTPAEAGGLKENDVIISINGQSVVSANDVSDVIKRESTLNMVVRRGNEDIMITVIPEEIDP
rCAG binder conf = r(CAG) RNA repeat binding, confirmation | shares compounds with rCAG binder-1 | TO-PRO-1 dye displacement fluorescence | inhibition, % at 3 µM | 70% of 4,300 active | AID 652065;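 active = inhibition above a per-plate cutoff, the mean inhibition of sample wells plus 3 SD, cut at about 35% in these data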;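 also: loss of TO-PRO-1 fluorescence as compound displaces dye from 1x1 AA loop RNA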
dCAG dye counter = disrupts DNA CAG TO-PRO-1 complex, flagging rCAG hits. inhibition, % at 3 µM. 94% of 4,300 active. shares compounds with rCAG binder-1. d(CAG) DNA oligo TO-PRO-1 dye displacement, fluorescence. AID 652068;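 active = inhibition above its plate's cutoff, the mean test-well inhibition plus 3 SD, cut at about 4.8% in these data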;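 also: hits displace the dye from DNA and so lower well fluorescence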
DNA CAG DR = counter-screen for rCAG binders: inhibitors of DNA CAG TO-PRO-1 complex; DNA CAG/GTC duplex TO-PRO-1 dye displacement fluorescence; 20% of 250 active; IC50, µM; shares compounds with rCAG binder-1; in the data active = IC50 below about 10 µM
dCAG DNA bind = counter-screen for rCAG binders: DNA CAG TO-PRO-1 complex inhibitors, late stage; IC50, µM; AID 720649; shares compounds with rCAG binder-1; 80% of 30 active; d(CAG) DNA duplex TO-PRO-1 dye displacement, fluorescence
rCAG binder-2 = molecules binding r(CAG) RNA repeats, late stage dose response; AID 720651; r(CAG) RNA TO-PRO-1 dye displacement, fluorescence; 100% of 30 active; shares compounds with rCAG binder-1; IC50, µM
Each line names hits and unclear results; the compound was inactive in the other large screens (follow-up assays come after a bar, where shown). In the library only some 2.5% were active in any assay of this set; here they are far more common. Unless noted, no rule for the calls is given here.

Cc1ccc(Sc2ccc(/C=C3/C(=O)NN(c4ccccc4)C3=O)o2)cc1	rCAG binder-1 35 | rCAG binder conf 81 | dCAG dye counter 46
CCCCOc1ccc(C(=O)N/C(=C/C=C/c2ccccc2)C(=O)O)cc1	rCAG binder-1 56 | rCAG binder conf 54 | dCAG dye counter 19
COc1ccccc1-n1c(SCC(=O)O)nc2c(sc(=S)n2-c2ccc(Cl)c(C)c2)c1=O	rCAG binder-1 66 | rCAG binder conf 60 | dCAG dye counter 24
CCn1c(/C=N/Nc2ccc(C(=O)O)cc2)nc2ccccc21	none
C/C(=N/NC(=O)c1sc(NS(=O)(=O)c2ccccc2)nc1C)c1ccc(F)cc1	rCAG binder-1 84 | rCAG binder conf 49 | dCAG dye counter 15
O=c1cc(-c2ccccc2)oc2ccccc12	none
CCNc1nc(NCC)nc(N/N=C/c2ccc(N(C)C)cc2)n1	none
CCc1ccc(CC2S/C(=C(\C#N)C(C)=O)NC2=O)cc1 (centres undefined)	rCAG binder-1 37.2 | rCAG binder conf inactive | dCAG dye counter inactive
COc1ccc(C(C)=O)cc1CN1C(=O)NC2(CCCCCC2)C1=O	none
COc1ccc(S(=O)(=O)NCc2cccnc2)cc1NC(=O)c1ccccc1C	rCAG binder-1 66.1 | rCAG binder conf 59.4 | dCAG dye counter 34.0
COc1cc(C)ccc1S(=O)(=O)NC(=O)C1(C)CCN1C(=O)c1ccc(C2CCCCC2)cc1 (centres undefined)	rCAG binder-1 40 (no result: HTRA1 inhibitor) | rCAG binder conf 38 | dCAG dye counter 8.3
COc1ccc(S(=O)(=O)N2CCCCCC2)cc1NC(=O)c1ccccc1F	none
COCCNC(=O)c1ccc(N2CC3CC(C2)c2cccc(=O)n2C3)c(NC(=O)c2cc(OC)cc(OC)c2)c1 (centres undefined)	none
NCCCNC(=O)c1cc2ccccc2[nH]1	none
N=C1/C(=C\c2ccc(OC(=O)c3ccccc3Cl)cc2)C(=O)N=C2SC(N3CCOCC3)=NN12	rCAG binder-1 37 | rCAG binder conf 63 | dCAG dye counter 27
CN(C)S(=O)(=O)c1ccc(C(=O)Nc2cc3c(cc2C(=O)O)OCCCO3)cc1	rCAG binder-1 59 | rCAG binder conf inactive | dCAG dye counter 5.1
NS(=O)(=O)c1ccc(CNS(=O)(=O)c2ccc3ccccc3c2)cc1	none
COc1ccc(S(=O)(=O)Nc2ccc3c(c2)C(=O)N([C@H](C)CO)C[C@H](C)[C@H](CN(C)C(=O)Nc2ccc(F)cc2)OCCCC[C@@H](C)O3)cc1	none (no result: HTRA1 inhibitor)
COc1ccc(/C=C2\SC(=O)NC2=S)cc1OC	none
CC(C)CNc1nc(Oc2ccc(=O)n(C)n2)nc(N2CCOCC2)n1	none
O=C(NCCS(=O)(=O)N1CCN(c2ccccc2F)CC1)c1ccco1	none
CCc1ccc(N=C2NC(=O)/C(=C/c3ccc(OCC(=O)O)cc3)S2)cc1	rCAG binder-1 49 | rCAG binder conf 40 | dCAG dye counter 10
Cc1cc(-n2c(=S)sc3c(=O)n(-c4ccc(F)cc4)c(SCC(=O)O)nc32)ccc1Cl	rCAG binder-1 48 | rCAG binder conf 38 | dCAG dye counter 12
O=C1C=C(Nc2ccccc2)c2ccccc2C1=O	none
Cc1ccc(F)cc1NC(=O)c1ccc(NS(=O)(=O)c2ccc(Br)s2)cc1	rCAG binder-1 41.1 | rCAG binder conf 38.2 | dCAG dye counter 11.3
O=C(O)CN1C(=O)/C(=C/C=C/c2ccccc2)SC1=S	none
CCCCNC(=O)c1onc(CSc2cc(C)cc(C)c2)c1C(=O)O	rCAG binder-1 35 | rCAG binder conf inactive | dCAG dye counter 4.4
CC(c1ccco1)N(C(=O)c1ccccc1NS(=O)(=O)c1cc([N+](=O)[O-])ccc1Cl)c1ccccn1 (centres undefined)	rCAG binder-1 58 | rCAG binder conf 53 | dCAG dye counter 21
CN(C)/C=C1\C(=O)N(c2ccc(Cl)c(Cl)c2)CS1(=O)=O	none
COc1ccc([C@H]2N[C@]3(CCCN(Cc4ccc(F)cc4)C3=O)[C@H]3C(=O)N(Cc4ccccc4)C(=O)[C@@H]23)cc1	none
CSc1nnc(NC(=O)c2nc(S(=O)(=O)Cc3cccc(C)c3)ncc2Cl)s1	rCAG binder-1 37 | rCAG binder conf inactive | dCAG dye counter 4.5
O=C(Nc1ccc(Br)cc1)N1CCCC(O)C1 (centres undefined)	none
COc1cc(NS(=O)(=O)c2ccc(Nc3nc(-c4cccc([N+](=O)[O-])c4)cs3)cc2)nc(OC)n1	rCAG binder-1 95 | rCAG binder conf 90 | dCAG dye counter 64
O=C(Nc1ccccc1Cl)N1CCN(C/C=C/c2ccccc2)CC1	none
CCOC(=O)C1=C(C)N=c2s/c(=C\c3cccc(OCC(=O)O)c3)c(=O)n2C1c1ccccc1 (centres undefined)	rCAG binder-1 76 | rCAG binder conf 75 | dCAG dye counter 36
COc1ccc(CNC(=O)C[C@H]2C[C@H](C(=O)N3CCOCC3)[C@@]3(C)c4[nH]c5cc(-c6ccco6)ccc5c4CCN3C2=O)cc1OC	none
CSc1ncc(Cl)c(C(=O)Nc2nnc(SC/C=C/c3ccccc3)s2)n1	rCAG binder-1 66 | rCAG binder conf 67 | dCAG dye counter 20
O=C(O)CC(Cc1ccc(Cl)cc1)C(=O)Nc1cc(Cl)ccc1Cl (centres undefined)	rCAG binder-1 40 | rCAG binder conf inactive | dCAG dye counter inactive
CN(C)c1ccc(C(CNC(=O)c2ccccc2F)c2c[nH]c3ccccc23)cc1 (centres undefined)	none
CCOC(=O)c1sc2nc(-c3ccco3)c3c(c2c1N)CC(C)(C)OC3	rCAG binder-1 51.3 | rCAG binder conf 34.6 | dCAG dye counter 14.5
NS(=O)(=O)c1cccc(NS(=O)(=O)c2ccc(/C=C/C(=O)OCC(=O)c3ccccc3)cc2)c1	rCAG binder-1 60 | rCAG binder conf 54 | dCAG dye counter 22
COc1ccc(OCCC(=O)OCC(=O)Nc2cccc(Br)c2)cc1	none
CN(Cc1cccc(F)c1)CC(O)COCc1ccccc1Cl (centres undefined)	none
